Data: ChEMBL document CHEMBL2163314, “Potent aminocyclitol glucocerebrosidase inhibitors are subnanomolar pharmacological chaperones for treating gaucher disease” (J Med Chem, 2012)

Molecular target: T1, Non-lysosomal glucosylceramidase (Mus musculus) (UniProt Q69ZF3)
T1 sequence (whole entry): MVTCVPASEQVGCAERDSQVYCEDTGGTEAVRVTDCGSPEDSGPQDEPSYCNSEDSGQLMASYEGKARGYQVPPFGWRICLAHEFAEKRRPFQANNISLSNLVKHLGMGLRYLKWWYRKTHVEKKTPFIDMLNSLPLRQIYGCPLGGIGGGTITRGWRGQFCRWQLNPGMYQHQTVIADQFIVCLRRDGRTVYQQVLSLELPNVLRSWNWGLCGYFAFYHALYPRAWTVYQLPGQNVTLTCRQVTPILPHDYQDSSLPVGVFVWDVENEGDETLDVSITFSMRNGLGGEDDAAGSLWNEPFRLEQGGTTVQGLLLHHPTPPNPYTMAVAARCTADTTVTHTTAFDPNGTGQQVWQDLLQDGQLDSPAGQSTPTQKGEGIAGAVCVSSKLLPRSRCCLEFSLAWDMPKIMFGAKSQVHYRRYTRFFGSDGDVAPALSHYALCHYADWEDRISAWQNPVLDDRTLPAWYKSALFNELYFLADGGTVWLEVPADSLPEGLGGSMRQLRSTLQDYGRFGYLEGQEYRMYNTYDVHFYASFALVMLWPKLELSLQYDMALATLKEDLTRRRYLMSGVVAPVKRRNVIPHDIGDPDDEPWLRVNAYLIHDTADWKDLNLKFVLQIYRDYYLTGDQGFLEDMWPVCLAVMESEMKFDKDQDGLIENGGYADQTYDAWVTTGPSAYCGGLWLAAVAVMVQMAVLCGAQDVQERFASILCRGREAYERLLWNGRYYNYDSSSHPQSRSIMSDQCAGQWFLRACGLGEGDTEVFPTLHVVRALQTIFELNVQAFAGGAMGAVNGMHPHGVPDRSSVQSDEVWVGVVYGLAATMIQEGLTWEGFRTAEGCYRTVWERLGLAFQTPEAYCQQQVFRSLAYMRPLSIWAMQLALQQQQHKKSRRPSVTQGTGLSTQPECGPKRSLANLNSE
Experiment: Inhibition of GBA2 activity in mouse tissue homogenate at 5 uM
In short: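 Mouse tissue homogenates were used to separate nonlysosomal GBA2 from lysosomal GCase β-glucosidase activity. Compounds were screened at 50 and 5 μM with 3 mM substrate. Two independent experiments, each run in duplicate.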

CCCCCCCCCN[C@@H]1[C@H](O)[C@@H](O)[C@H](O)[C@@H](O)[C@@H]1O
inhibition: 69%
